Assay results of several laboratories.
Each line is one published result; the experiments were not run side by side.
Target: Protein kinase C eta type (PRKCH, Homo sapiens, UniProt P24723)

SMILES | read-out | mode | method | tested at | quantity | value
N#CC1(c2ccccn2)CCN(Cc2cc(C(=O)O)c(=O)n3ccccc23)CC1 | cell-free assay |  | competition with immobilised ligand | 1 µM | remaining binding | 100%
COc1ncccc1-c1cnn2ccc(N3CCN(C(=O)OC(C)C)CC3)nc12 | binding |  | competition with immobilised ligand | 1 µM | remaining binding | 49%
Cn1cc(-c2cccc(N3CCc4c(sc5c4CC(C)(C)C5)C3=O)c2CO)cc(Nc2ccncn2)c1=O | enzyme activity | inhibitor |  | 1 µM | inhibition | 20%
Cn1cncc1[C@](O)(COc1ccc(C#N)cc1-c1ccc(OC(F)(F)F)cc1)c1ccc(C#N)cc1 | cell-free assay |  | competition with immobilised ligand | 1 µM | remaining binding | 94%
Cn1cc(-c2cc(F)cc(N3CCn4c(cc5c4CCCC5)C3=O)c2CO)cc(Nc2ccc(N3CCN(C4COC4)CC3)cn2)c1=O | enzyme activity | inhibitor |  | 0.1 µM | inhibition | 4%
COc1cc(Nc2ncc(F)c(Nc3ccc4c(n3)NC(=O)C(C)(C)O4)n2)cc(OC)c1OC | binding |  |  | 10 µM | inhibition | 0%
Cc1nn(C)cc1-c1nc2c(N3CCN(Cc4ccc(Cl)cc4)CC3)c(Cl)cnc2[nH]1 | binding |  | competition with immobilised ligand | 1 µM | remaining binding | 100%
Nc1ncc(-c2nc(N3CCOCC3)nc(N3CCOCC3)n2)c(C(F)F)n1 | cell-free assay |  | competition with immobilised ligand | 10 µM | remaining binding | 91%
